Laboratory results from ChEMBL document CHEMBL1153592, “1,8-Naphthyridine-3-carboxamide derivatives with anticancer and anti-inflammatory activity” (Eur J Med Chem, 2009).
Activity calls are given as the source filed them. The calls are words filed in the database; no cut-off is given here.

Tests used:
SW-620 [1] = assay: Cytotoxicity against human SW620 cells after 72 hrs by MTT assay; format: functional, cell-based; conditions: SW-620, 72 h
KB [2] = assay: Cytotoxicity against human KB cells after 72 hrs by MTT assay; format: functional, cell-based
[3] = Antiinflammatory activity in C57BL/6 mouse DC assessed as inhibition of LPS-induced IP-10 production at 0.1 ug/ml after 24 hrs by ELISA; format: functional
How it was run: (§1)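 Dendritic cells grown from femoral bone marrow of 8–12-week-old C57BL/6 mice in RPMI-1640 with 10% FBS and 20 ng/ml rmGM-CSF at 37 °C, 5% CO2. Day-6 immature DCs were stimulated with 10 ng/ml LPS plus compound for 24 h. Supernatant cytokine/chemokine measured by ELISA (pg/ml); % change = (B−A)/A×100, versus LPS-stimulated DCs alone.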

[4] = Antiinflammatory activity in C57BL/6 mouse DC assessed as inhibition of LPS-induced TNFalpha production at 0.1 ug/ml after 24 hrs by ELISA; format: functional; how it was run: as §1
PA-1 [5] = assay: Cytotoxicity against human PA1 cells after 72 hrs by MTT assay; format: functional, cell-based; conditions: PA-1, 72 h
A549 [6] = assay: Cytotoxicity against human A549 cells after 72 hrs by MTT assay; format: functional, cell-based; conditions: A549, 72 h
ECV-304 [7] = assay: Cytotoxicity against human ECV304 cells after 72 hrs by MTT assay; format: functional, cell-based; conditions: Homo sapiens, ECV-304, 72 h; read-out: IC50
HBL-100 [8] = assay: Cytotoxicity against human HBL100 cells after 72 hrs by MTT assay; format: functional, cell-based; conditions: HBL-100, 72 h
MIA PaCa-2 [9] = assay: Cytotoxicity against human MIAPaCa2 cells after 72 hrs by MTT assay; format: functional, cell-based; conditions: MIA PaCa-2, 72 h
[10] = Cytotoxicity against mouse NIH/3T3 cells after 72 hrs by MTT assay; format: cell-based, NIH3T3
[11] = Antiinflammatory activity in C57BL/6 mouse DC assessed as inhibition of LPS-induced IP-10 production at 1 ug/ml after 24 hrs by ELISA; format: functional; how it was run: as §1
[12] = Antiinflammatory activity in C57BL/6 mouse DC assessed as inhibition of LPS-induced TNFalpha production at 1 ug/ml after 24 hrs by ELISA; format: functional; how it was run: as §1
[13] = Antiinflammatory activity in C57BL/6 mouse DC assessed as inhibition of LPS-induced IL1-beta production at 1 ug/ml after 24 hrs by ELISA; format: functional; how it was run: as §1
K562 [14] = assay: Cytotoxicity against human K562 cells after 72 hrs by MTT assay; format: functional, cell-based; conditions: K562, 72 h
DU-145 [15] = assay: Cytotoxicity against human DU145 cells after 72 hrs by MTT assay; format: functional, cell-based; conditions: DU-145, 72 h
[16] = Antiinflammatory activity in C57BL/6 mouse DC assessed as inhibition of LPS-induced IL1-beta production at 0.1 ug/ml after 24 hrs by ELISA; format: functional; how it was run: as §1
MIA PaCa-2 [17] = assay: Cytotoxicity against human MIAPaCa2 cells at 10 uM after 72 hrs by MTT assay; format: functional, cell-based
How it was run: (§2)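 Three-day MTT screen with 5000–10,000 cells/well and 72 h compound exposure at the top screening concentration. After 3 h of MTT uptake, lysis with 10% SDS–0.01 N HCl, then A540 read after 1 h. % cytotoxicity = (1 − X/R1)×100, where X is treated minus blank absorbance and R1 is untreated control absorbance.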

DU-145 [18] = assay: Cytotoxicity against human DU145 cells at 10 uM after 72 hrs by MTT assay; format: functional, cell-based; how it was run: as §2
A549 [19] = assay: Cytotoxicity against human A549 cells at 10 uM after 72 hrs by MTT assay; format: functional, cell-based; how it was run: as §2
KB [20] = assay: Cytotoxicity against human KB cells at 10 uM after 72 hrs by MTT assay; format: functional, cell-based; how it was run: as §2
[21] = Cytotoxicity against mouse NIH/3T3 cells at 10 uM after 72 hrs by MTT assay; format: cell-based; conditions: nih3t3, 72 h; how it was run: as §2
SW-620 [22] = assay: Cytotoxicity against human SW620 cells at 10 uM after 72 hrs by MTT assay; format: functional, cell-based; how it was run: as §2
HBL-100 [23] = assay: Cytotoxicity against human HBL100 cells at 10 uM after 72 hrs by MTT assay; format: functional, cell-based; how it was run: as §2
PA-1 [24] = assay: Cytotoxicity against human PA1 cells at 10 uM after 72 hrs by MTT assay; format: functional, cell-based; how it was run: as §2
K562 [25] = assay: Cytotoxicity against human K562 cells at 10 uM after 72 hrs by MTT assay; format: functional, cell-based; how it was run: as §2
ECV-304 [26] = assay: Cytotoxicity against human ECV304 cells at 10 uM after 72 hrs by MTT assay; format: functional, cell-based; how it was run: as §2
[27] = Antiinflammatory activity in C57BL/6 mouse DC assessed as inhibition of LPS-induced IL-6 production at 1 ug/ml after 24 hrs by ELISA; format: functional; how it was run: as §1
[28] = Antiinflammatory activity in C57BL/6 mouse DC assessed as inhibition of LPS-induced IL-6 production at 0.1 ug/ml after 24 hrs by ELISA; format: functional; how it was run: as §1

Structure (SMILES)	IC50 (SW-620 [1]) [µM]	IC50 (KB [2]) [µM]	inhibition (INH) [3] [%]	inhibition (INH) [4] [%]	IC50 (PA-1 [5]) [nM]	IC50 (A549 [6]) [µM]	IC50 (ECV-304 [7]) [µM]	IC50 (HBL-100 [8]) [µM]	IC50 (MIA PaCa-2 [9]) [µM]	inhibition (INH) [11] [%]	inhibition (INH) [12] [%]	inhibition (INH) [13] [%]	IC50 (K562 [14]) [µM]	IC50 (DU-145 [15]) [µM]	inhibition (INH) [16] [%]	Activity (MIA PaCa-2 [17])	Activity (DU-145 [18])	Activity (A549 [19])	Activity (KB [20])	Activity [21]	other results
C#CCn1cc(C(=O)NC(CC(=O)Nc2ccccc2)c2ccccc2)c(=O)c2cccnc21 (centres undefined)	> 10	> 10	31.7	19.1	> 10000	> 10	> 10	> 10	> 10	33.1	29.7	78.5	> 10	7.2	75.1	–	–	–	–	–	IC50 ([10]; nih3t3): Not Active
C#CCn1cc(C(=O)NC(CC(=O)NC2CCCC2)c2ccccc2)c(=O)c2cccnc21 (centres undefined)	–	–	38.8	19.3	–	–	–	–	–	25	34.7	52.1	–	–	62.4	inactive	inactive	inactive	inactive	Not Active	Activity (SW-620 [22]): inactive; Activity (HBL-100 [23]): inactive; Activity (PA-1 [24]): inactive; Activity (K562 [25]): inactive; Activity (ECV-304 [26]): inactive
C#CCn1cc(C(=O)NC(CC(=O)Nc2ccccn2)c2ccccc2)c(=O)c2cccnc21 (centres undefined)	–	–	–	–	–	–	–	–	–	–	–	50.1	–	–	34.1	inactive	inactive	inactive	inactive	Not Active	inhibition (INH) [27]: 74.9%; inhibition (INH) [28]: 74.4%; Activity (SW-620 [22]): inactive; Activity (HBL-100 [23]): inactive; Activity (PA-1 [24]): inactive; Activity (K562 [25]): inactive; Activity (ECV-304 [26]): inactive
C#CCn1cc(C(=O)NC(CC(=O)Nc2ccccc2)c2ccccc2)c(=O)c2cc(F)c(Cl)nc21 (centres undefined)	5.7	> 10	17.3	80	2100	> 10	> 10	9.3	6.9	102.4	99	106.8	6.6	5.9	84.8	–	–	–	–	–	inhibition (INH) [27]: 96%; inhibition (INH) [28]: 60%; IC50 ([10]; Mus musculus, NIH3T3, 72 h, read-out: IC50): 9.7 µM
